Reference: paper PMC4627538 (Journal of Diabetes Investigation, 2015)
Bridge positions count the residues as written; N and C are the ends. Ends that are not written are not given here.

Assays:
[1] = system: maltase glucoamylase (MGAM); test: Phage ELISA, binding of phage clones to MGAM; parameters: species or system rat; details: displayed on phage, judged from ELISA signals, Figure 1
[2] = system: background proteins (BSA and anti-MGAM antibodies); test: Phage ELISA, binding of phage clones to background
How it was run: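 Wells coated overnight at 4°C with anti-MGAM antibodies (5 µg/mL) in PBS, blocked 90 min at room temperature with 2% BSA/PBS, with no MGAM added. 5×10^9 pfu of each phage clone in 0.05% PBST incubated 60 min, then washed five times with 0.1% PBST. Bound phage detected with HRP anti-M13 monoclonal antibody and TMB at A450. Triplicates, mean ± SD.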

CGHHHRDYC (disulfide 1-9 (inferred)) [C2]
affinity towards the target (MGAM), comparison between phage clones [1]: higher affinity towards the target than those obtained with specific elution | binding of phage clones to background proteins [2]: lower background binding

CTHYGFRGC (disulfide 1-9 (inferred)) [C1]
affinity towards the target (MGAM), comparison between phage clones [1]: higher affinity towards the target than those obtained with specific elution | binding of phage clones to background proteins [2]: lower background binding
